Broadly, the EC50 is the concentration needed to bring the measured effect to its halfway point.

The record followed here is ChEMBL document CHEMBL3797120, “Identification of 1,2,3-triazole derivatives that protect pancreatic β cells against endoplasmic reticulum stress-mediated dysfunction and death through the inhibition of C/EBP-homologous protein expression” (Bioorg Med Chem, 2016).

For data set [1], the system named is Mus musculus. Briefly: Antidiabetic activity in streptozotocin-induced diabetic C57BL/6 mouse model assessed as decrease in blood glucose level at 20 mg/kg, ip administered for 5 consecutive days with streptozotocin followed by 2 more weeks compound addition without streptozotocin measured every 3 day of compound dosing by glucometer relative to control. Type of data set: functional, organism-based. The gist of the method:
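Ten-week-old male C57BL/6 mice given STZ 50 mg/kg i.p. (in Na-citrate) once daily for 5 days, together with test agent 20 mg/kg i.p. (2 mg/ml in 10% DMSO/saline; n = 7) or vehicle (n = 6). Dosing without STZ then continued for 2 more weeks. Fasting (5 h) tail blood glucose read by glucometer every third day.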

A short description of data set [2]: Inhibition of endoplasmic reticulum stress-mediated upregulation of CHOP mRNA expression in tunicamycin-treated rat INS-1 cells after 2 to 8 hrs by qRT-PCR method. Format: functional, cell-based. The following applies: INS1. The gist of the method:
(§1)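 INS-1 cells seeded at 4 × 10⁵/well and treated with Tm 0.1 μg/ml plus compound, either for 8 h at indicated concentrations or for indicated times at 10 μM. CHOP mRNA was measured by qRT-PCR with rat primers, normalized to rat cyclophilin A, and reported as fold change.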

The subject of data set [3] is INS1. Briefly: Cytoprotective activity in endoplasmic reticulum stressed rat INS-1 cells assessed as rescue from tunicamycin-mediated reduction in cell survival after 72 hrs by CellTiter-Glo assay. The conditions noted are these: INS1, 72 h.
For data set [4], the target named is DNA damage-inducible transcript 3 protein (Mus musculus) (UniProt P35639). Nature of the data set: Inhibition of endoplasmic reticulum stress-induced CHOP activity in mouse BetaTC6 cells assessed as decrease in tunicamycin-induced cell death by measuring cell viability at 2.5 to 20 uM after 72 hrs by CellTiter-Glo assay. The following applies: Beta-TC6. Format: cell-based. The gist of the method:
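βTC6 mouse insulinoma cells (DMEM, 15% FBS) seeded at 3 × 10³/well and treated 72 h with Tm 0.25 μg/ml plus DMSO or compound. Viability measured by CellTiter-Glo and expressed as fold change versus Tm alone = 1. Means ± SD of triplicates.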
In general terms: In ATP-based viability assays light output follows the ATP content of the culture.

Data set [5] concerns the target DNA damage-inducible transcript 3 protein (Rattus norvegicus) (UniProt Q62857). Briefly: Inhibition of endoplasmic reticulum stress-induced CHOP activity in tunicamycin-treated rat INS-1 cells assessed as DNA fragmentation at 20 uM after 24 hrs by TUNEL assay (reference value: 15%). Type of data set: cell-based. The arrangement: scale not given: the % may be the effect or the level left. The conditions noted are these: INS1. The gist of the method:
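INS-1 cells seeded at 4 × 10⁴/well and treated 24 h with Tm 0.1 μg/ml plus 20 μM compound. Cells were fixed in 4% PFA, permeabilized, TUNEL-stained 1 h at 37°C, counterstained with DAPI, and imaged by high-content imaging. TUNEL+ percentage is mean ± SD of five images.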

A short description of data set [6]: Effect on basal CHOP mRNA expression in rat INS-1 cells at 10 uM after 2 to 8 hrs by qRT-PCR method. Format: ADME, cell-based. The following applies: ins1, 10 µM. The gist of the method:
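INS-1 cells seeded at 4 × 10⁵/well and exposed to DMSO or 10 μM compound without Tm for the indicated times. Total RNA (2 μg) was reverse transcribed. CHOP mRNA was measured by qRT-PCR with rat primers, normalized to rat cyclophilin A, and expressed as fold change.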
On the technique in general: In qPCR the cycle at which signal appears reflects the starting amount.

A short description of data set [7]: Effect on 2.5 mM glucose-stimulated insulin secretion in rat INS-1 cells preincubated for 24 hrs followed by glucose addition and subsequent incubation for 45 mins by ELISA. Type of data set: ADME, cell-based. The following applies: ins1, 0.75 h. The gist of the method:
(§2)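 INS-1 cells seeded at 1 × 10⁵/well and treated 24 h with compounds (with or without Tm). They were washed in Krebs-HEPES buffer pH 7.4 with 1% BSA, preincubated 1 h in 2.5 mM glucose, then stimulated 45 min with 2.5 or 20 mM glucose. Secreted insulin was measured by ELISA and normalized to Bradford total protein. The index is 20 mM/2.5 mM secretion from triplicate wells.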
(An ELISA detects its analyte on a solid surface through an enzyme-linked reagent.)

Data set [8] is described as follows: Effect on 20 mM glucose-stimulated insulin secretion in rat INS-1 cells preincubated for 24 hrs followed by glucose addition and subsequent incubation for 45 mins by ELISA. Type of data set: ADME, cell-based. The conditions noted are these: ins1, 0.75 h. The gist of the method: as §2
Data set [9] addresses DNA damage-inducible transcript 3 protein (Rattus norvegicus) (UniProt Q62857). Nature of the data set: Inhibition of endoplasmic reticulum stress-induced CHOP activity in rat INS-1 cells assessed as restoration of tunicamycin-mediated reduction of 20 mM glucose-stimulated insulin secretion preincubated for 24 hrs followed by glucose addition and subsequent incubation for 45 mins by ELISA. Format: cell-based. The following applies: INS1. The gist of the method: as §2

In data set [10] the test system is Mus musculus. Briefly: Antidiabetic activity in streptozotocin-induced diabetic C57BL/6 mouse model assessed as total pancreatic islet area at 20 mg/kg, ip administered for 5 consecutive days with streptozotocin followed by 2 more weeks compound addition without streptozotocin measured post last dose by DAPI staining-based confocal microscopy (reference value: 21.3 +/- 4.4%). Format: functional.

The target in data set [11] is DNA damage-inducible transcript 3 protein (Rattus norvegicus) (UniProt Q62857). Nature of the data set: Inhibition of endoplasmic reticulum stress-induced CHOP activity in rat INS-1 cells assessed as decrease in brefeldin A-induced cell death by measuring cell viability at 5 to 20 uM after 72 hrs by CellTiter-Glo assay. Type of data set: cell-based. The conditions noted are these: INS1. The gist of the method:
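INS-1 cells treated 72 h with or without brefeldin A 0.2 μg/ml in the presence of DMSO or compound at indicated concentrations. Viability measured by CellTiter-Glo. Means ± SD of quadruplicates.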

Data set [12] deals with INS1. Briefly: Cytoprotective activity in endoplasmic reticulum stressed rat INS-1 cells assessed as rescue from tunicamycin-mediated reduction in cell viability at 10 uM after 72 hrs by CellTiter-Glo assay relative to control. Format: functional. The gist of the method: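 INS-1 cells seeded at 3 × 10³/well and exposed for 72 h to Tm 0.1 μg/ml plus compound. Viability measured as ATP by CellTiter-Glo. Tm alone was set to 0% and DMSO without Tm to 100% rescue. Values are the mean of three experiments. EC50 was derived for survival.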

Data set [13] can be described thus: Inhibition of endoplasmic reticulum stress-mediated upregulation of CHOP protein expression in tunicamycin-treated rat INS-1 cells at 20 uM after 2 to 8 hrs by Western blot method. Type of data set: functional, cell-based. The following applies: INS1. The gist of the method:
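INS-1 cells seeded at 8 × 10⁵ per 60-mm dish and treated with Tm and 20 μM compound or DMSO. Lysates (20 μg protein) were run on 7% SDS-PAGE and blotted with anti-CHOP (1:1000). α-Tubulin served as loading control.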

Data set [14] can be described thus: Effect on growth rate of rat INS-1 cells at 2.5 to 10 uM after 72 hrs by CellTiter-Glo assay relative to control. Format: cell-based. The following applies: ins1, 72 h. The gist of the method: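 INS-1 cells grown with compound alone (no stressor) and viability/growth read by CellTiter-Glo, compared with DMSO-treated cells.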
The subject of data set [15] is Mus musculus. Briefly: Antidiabetic activity in streptozotocin-induced diabetic C57BL/6 mouse model assessed as increase in level of insulin-positive beta cells per pancreatic islet at 20 mg/kg, ip administered for 5 consecutive days with streptozotocin followed by 2 more weeks compound addition without streptozotocin measured post last dose by DAPI staining-based confocal microscopy relative to control. Type of data set: functional, organism-based.

The nature of data set [16]: Inhibition of endoplasmic reticulum stress-mediated upregulation of CHOP mRNA expression in tunicamycin-treated rat INS-1 cells at 10 uM by qRT-PCR method. Type of data set: functional, cell-based. The conditions noted are these: INS1, TDE = time-dependent effect. The gist of the method:
as §1

Data set [17] addresses DNA damage-inducible transcript 3 protein (Rattus norvegicus) (UniProt Q62857). Nature of the data set: Inhibition of endoplasmic reticulum stress-induced CHOP activity in rat INS-1 cells assessed as decrease in sodium palmitate-induced cell death by measuring cell viability at 2.5 to 20 uM after 72 hrs by CellTiter-Glo assay. Format: cell-based. The following applies: INS1. The gist of the method:
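INS-1 cells switched to DMEM/1% FBS/1% BSA and stressed with sodium palmitate (from 5 mM stock in 5% BSA; final 0.2 mM). Treated 72 h with DMSO or compound. Viability measured by CellTiter-Glo. Means ± SD of quadruplicates.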

Activity calls are given as the source filed them. The rule behind the calls is not given here.

Sequence of DNA damage-inducible transcript 3 protein (Rattus norvegicus) (Q62857 whole entry, the tested form may be a part): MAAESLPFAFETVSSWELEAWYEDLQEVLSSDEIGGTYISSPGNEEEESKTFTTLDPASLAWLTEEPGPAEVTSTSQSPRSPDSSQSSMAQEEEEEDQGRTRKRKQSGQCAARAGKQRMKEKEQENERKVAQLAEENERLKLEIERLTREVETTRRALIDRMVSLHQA
Sequence of DNA damage-inducible transcript 3 protein (Mus musculus) (P35639 whole entry): as the sequence (Q62857 whole entry, the tested form may be a part) above, with A9T, F10L, A70T, S74R, D97E, A111P, A114P, L142Q counted along it

Regarding `CCc1ccc(-n2nnc(C(=O)Nc3cccc(F)c3)c2C)cc1`, the outcome in data set [1] and in data set [15] was Active. The inhibition entry is “Dose-dependent effect” in [2] and “tde” in [16]. For the same compound, the EC50 in data set [3] was 2800 nM. In addition, the inhibition entry in data set [4], in data set [9], in [11], in data set [13] and in data set [17] was “Active” in each case. The Activity was 1.5% in data set [5]; “Non-toxic” in data set [6]; “Non-toxic” in [7]; “Non-toxic” in [8]; 44.2% in data set [10]; “Non-toxic” in data set [14]. Also, in [12], the “%max” value is 87%.
